Screening results (PubChem BioAssay)
bIAP inh: bovine intestinal alkaline phosphatase inhibitors, primary screen, selectivity assay for TNAP inhibitor project, biochemical, bovine IAP, CDP-star luminescence. alkaline phosphatase, intestinal [Bos taurus]. purified bovine IAP, 30 min. inhibition, % at 20 µM. 190,000 tested, under 10 active. AID 1019, 2008;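 active means over 50% inhibition of intestinal alkaline phosphatase at 20 µM in the single-dose screen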
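System: Purified bovine intestinal alkaline phosphatase (IAP) enzyme | Input: IAP diluted 1/65,000,000 in the well | Also added: CDP-star chemiluminescent phosphatase substrate, 30 µM final | Dosing: 20 µM single dose | Times: Enzyme reaction for 30 min at room temperature | Detection: Luminescence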
mIAP block: inhibitors of mouse IAP, primary screen, biochemical, luminescence, uHTS; intestinal alkaline phosphatase [Mus musculus]; purified mouse IAP, CDP-Star luminescence, 30 min; inhibition, % at 10 µM; actives 0.2% (n = 330,000); AID 2806, 2010;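 active means inhibition of at least 40% at 10 µM in the primary screen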;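 further: plate controls were DMSO with enzyme for no effect and no enzyme wells for full effect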
hIAP block: human IAP inhibitors, primary screen, biochemical, luminescence, uHTS; inhibition, % at 10 µM; purified IAP, CDP-Star luminescence, 30 min; AID 2544, 2010; actives 0.12% (n = 330,000); Intestinal-type alkaline phosphatase (Homo sapiens), P09923;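 active means inhibition reaching a set limit with compound at 10 µM in the primary screen, cut at about 35% in these data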;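 further: plate controls were DMSO wells with enzyme for no effect and no-enzyme buffer wells for full effect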
Target sequence (P09923 whole entry, looked up): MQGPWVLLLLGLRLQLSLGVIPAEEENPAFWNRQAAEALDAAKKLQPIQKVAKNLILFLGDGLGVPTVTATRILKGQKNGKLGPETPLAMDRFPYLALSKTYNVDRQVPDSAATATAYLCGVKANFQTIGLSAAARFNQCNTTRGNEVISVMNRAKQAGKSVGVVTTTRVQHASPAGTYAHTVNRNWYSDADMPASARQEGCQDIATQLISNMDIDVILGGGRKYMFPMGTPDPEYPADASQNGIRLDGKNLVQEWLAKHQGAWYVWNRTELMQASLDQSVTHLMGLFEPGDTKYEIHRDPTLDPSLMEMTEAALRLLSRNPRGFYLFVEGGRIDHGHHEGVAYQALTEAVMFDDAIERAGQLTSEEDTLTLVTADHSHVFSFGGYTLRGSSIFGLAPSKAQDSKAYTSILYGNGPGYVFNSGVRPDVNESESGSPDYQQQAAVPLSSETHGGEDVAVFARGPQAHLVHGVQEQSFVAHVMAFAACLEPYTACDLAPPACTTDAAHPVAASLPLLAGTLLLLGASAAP
bIAP act: bovine intestinal alkaline phosphatase activators, primary screen, biochemical, bovine IAP, CDP-star luminescence | alkaline phosphatase, intestinal [Bos taurus] | purified bovine IAP, 30 min; stronger effect = higher value; fold of DMSO-control signal, blank-subtracted | activation factor at 20 µM | actives 0.17% (n = 200,000);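 active means activation factor of 2 or more at 20 µM, a signal rise over negative controls twice the positive control's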
hIAP activ: human IAP activators, primary screen, biochemical, luminescence, uHTS. Intestinal-type alkaline phosphatase (Homo sapiens), P09923. actives 0.16% (n = 330,000). AID 2524, 2010. activation factor at 10 µM. purified human IAP, CDP-Star luminescence, 30 min; stronger effect = higher value; 1 = vehicle-only enzyme, 0 = enzyme-free background;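 active means activation factor of the enzyme at least 2-fold when tested at 20 µM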
mIAP act: activators of mouse IAP, primary screen, biochemical, luminescence, uHTS. intestinal alkaline phosphatase [Mus musculus]. AID 2805, 2010. muIAP, CDP-Star luminescence, 30 min; stronger effect = higher value; 1 = vehicle-only enzyme signal, 0 = enzyme-free wells. activation factor at 10 µM. actives 0.24% (n = 330,000);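 active means activation factor of at least 2 at 20 µM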
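System: Mouse IAP enzyme | Also added: CDP-Star substrate | Dosing: Compounds dispensed in DMSO | Schedule: 30 min enzyme-substrate-compound incubation at room temperature | Technique: Chemiluminescence readout | Control set: DMSO-only wells and no-enzyme negative control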
Active calls of the source: *; i = inactive; . = no result given. The list is not random: actives were taken first. Their share in the collection is about 0.79%.

SMILES	bIAP inh	mIAP block	hIAP block	bIAP act	hIAP activ	mIAP act
Cc1ccc(O)c(-c2cc(C(=O)NCc3ccncc3)[nH]n2)c1	-106.5	1.6	-0.4	2.1*	1	0.984
O=C(N1CCN(c2ccccc2F)CC1)C1(c2cccs2)CCOCC1	-274.9	-3.1	6.8	3.7*	0.932	1.03
COc1ccc(CNC[C@@H](CCCCN(C)Cc2ccc(OC)cc2)N2C[C@H](c3ccccc3)N(CCc3ccc(Cl)c(Cl)c3)C(=O)C2=O)cc1	i	-8.3	1.5	6.6*	0.985	1.08
Cc1ccc(OCCCn2c(CO)nc3ccccc32)cc1	i	3.1	-22.2	6.7*	1.22	0.969
Cc1ccc(C(=O)N/C(=C/c2ccc(Cl)cc2)C(=O)Nc2cccc(C(=O)O)c2)cc1	-118.9	-7.5	21.1	2.2*	0.789	1.07
O=C1c2c(O)cc(O)cc2O[C@@]12c1c(cc(O)c3c1O[C@H](c1ccc(O)cc1)[C@@H](O)C3)O[C@@H]2c1ccc(O)cc1	1.2	41.2*	7.4	1	0.926	0.588
COc1cccc(NC(=O)C2CCN(S(=O)(=O)c3ccc4c(c3)OCCO4)CC2)c1	-152.1	-49.2	16.0	2.5*	0.84	1.49
Cc1ccc(-n2cc(CN(C)Cc3ncc[nH]3)c(-c3cccc(C)c3)n2)cc1	-253.4	-4.4	-42.6	3.5*	1.43	1.04
COc1ccccc1NS(=O)(=O)c1cc([N+](=O)[O-])ccc1N/N=C/c1c[nH]c2ccccc12	47.1	21.7	10.8	0.5	0.892	0.783
Cc1nc2c3ccccc3nc(NNC(=O)CCC(=O)N3CCN(c4ccccc4F)CC3)n2n1	.	6.9	-97.0	.	1.97	0.931
Cc1ccccc1OCc1nc2c3cnn(C)c3ncn2n1	27.4	-6.8	-13.3	0.7	1.13	1.07
COc1ccc(N2CCN(C(=O)CCC(=O)NNc3nc4ccccc4c4nc(C)nn34)CC2)cc1	.	1.0	-99.3	.	1.99	0.99
O=C(Nc1ccccc1-c1ccccc1)NC1CC2CCCC(C1)N2CCc1ccccc1 (stereo not given)	-8.5	-131.2	10.5	1.1	0.895	2.31*
N#Cc1c(SCC(=O)Nc2cccc(C(F)(F)F)c2)sc2c(O)cc(=O)[nH]c12	.	27.2	-6.5	.	1.06	0.728
CC(C)(C)c1ccc(NC(=O)Nc2ccc(OCC(=O)N3CCOCC3)cc2)cc1	-29.3	-107.8	-5.1	1.3	1.05	2.08*
O=C(CSc1ccccn1)N1CCNC1=O	.	-2.9	-6.7	.	1.07	1.03
O=C(NC1CC2CCCC(C1)N2C1CC1)NC12CC3CC(CC(C3)C1)C2 (stereo not given)	-213.7	.	.	3.1*	.	.
COc1cccc(NC(=O)C2CCN(S(=O)(=O)c3ccc4c(c3)CC(C)N4C(C)=O)CC2)c1 (stereo not given)	.	-29.8	-7.4	.	1.07	1.3
COc1ccc(-n2c(=O)c3ccccc3n(CC(=O)NCc3ccco3)c2=O)cc1	-10.3	1.5	6.4	1.1	0.936	0.985
COc1ccc(CNc2ccc(C)c(C)c2)cc1	8.4	-1.2	-3.6	0.9	1.04	1.01
C[C@@H]1NC(=O)[C@H](CCCN=C(N)N)NC(=O)c2cc([N+](=O)[O-])cc(I)c2OCC[C@@H](C(N)=O)NC1=O	9.8	.	.	0.9	.	.
CC(CNC(=S)Nc1cc(F)cc(F)c1)CSc1ccc(Cl)cc1 (stereo not given)	26.4	-218.8	-22.0	0.7	1.22	3.19*
Nc1ccc(-c2nnn(CC(=O)N3CCCCC3)n2)cc1	.	0.8	-12.3	.	1.12	0.992
O=C(O)COc1ccc2c3c(c(=O)oc2c1)CCCC3	-3.9	-2.2	-0.4	1	1	1.02
CCCCCCCCNc1ncnc2ccccc12	i	-22.5	23.3	9*	0.767	1.23
O=C1S/C(=C\C=C\c2ccco2)C(=O)N1c1ccc(O)cc1	-59.4	79.9*	1.1	1.6	0.989	0.201
CCn1c(SC)nnc1C1CCCN(CC(=O)Nc2ccccc2N2CCOCC2)C1 (stereo not given)	.	1.5	-23.5	.	1.24	0.985
Cc1cccc(C(=O)N/N=C/c2ccc[nH]2)c1	2.4	40.4*	4.6	1	0.954	0.596
CN(Cc1cnn(-c2ccccc2)c1)C(=O)C1CCC(=O)N(C2CC2)C1 (stereo not given)	.	0.4	7.8	.	0.922	0.996
Cc1ccc(NC(=O)Nc2ccccc2F)cc1S(=O)(=O)N1CCOCC1	.	-158.2	-14.7	.	1.15	2.58*
